According to ChEMBL document CHEMBL1147377, “Knerachelins A and B, antibacterial phenylacylphenols from Knema furfuracea” (1993):
Converted amounts (≈) assume the structure as drawn. The source made the active and inactive calls. No cut-off for these calls is given here.

How the values were obtained:
Klebsiella aerogenes = experiment: Antibacterial activity against Enterobacter aerogenes HM12 after 24 hrs by agar dilution method; assay type: functional
Method in brief: (§1)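 MIC by microplate titration in agar medium (agar dilution). Compounds dissolved in DMSO. Incubation at 37° for 24 h (the 24 h/37° conditions are stated for the bioguiding agar diffusion test against S. aureus 209 P).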

Staphylococcus aureus [1] = experiment: Antibacterial activity against Staphylococcus aureus 209P ATCC 6538 after 24 hrs by agar dilution method; assay type: functional; method in brief: as §1
Salmonella typhimurium = experiment: Antibacterial activity against Salmonella Typhimurium IPL after 24 hrs by agar dilution method; assay type: functional, Salmonella enterica subsp. enterica serovar Typhimurium; conditions: Salmonella enterica; method in brief: as §1
Staphylococcus aureus [2] = experiment: Antibacterial activity against Staphylococcus aureus V. de G. 26109 after 24 hrs by agar dilution method; assay type: functional; method in brief: as §1
Enterococcus faecium = experiment: Antibacterial activity against Enterococcus faecium ATCC 19581 after 24 hrs by agar dilution method; assay type: functional; conditions: ATCC 19581, 24 h; method in brief: as §1
Pseudomonas aeruginosa = experiment: Antibacterial activity against Pseudomonas aeruginosa IPA 237 after 24 hrs by agar dilution method; assay type: functional; method in brief: as §1
Nucleic Acid [3] = experiment: Induction of phiX174 replicative form 1 template DNA cleavage at 48 ug after 1 hr by propidium iodide staining; assay type: nucleic-acid assay
Method in brief: (§2)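 Reaction at pH 7.5, 15 µl final, with 50 mM sodium cacodylate, 100 ng ΦX174 RF I DNA and CuSO4 120 µM plus sample (24 or 48 µg). Incubated 1 h at 25°, stopped with EDTA. Run on 0.8% agarose at 80 V for 1.5 h in Tris-borate pH 8.0. Stained with propidium iodide 0.5 µg/ml; form II DNA scored.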

Staphylococcus aureus [4] = experiment: Antibacterial activity against Staphylococcus aureus ATCC 25923 after 24 hrs by agar dilution method; assay type: functional; conditions: ATCC 25923, 24 h; method in brief: as §1
Staphylococcus aureus [5] = experiment: Antibacterial activity against Staphylococcus aureus IP 8203 after 24 hrs by agar dilution method; assay type: functional; method in brief: as §1
Escherichia coli [6] = experiment: Antibacterial activity against Escherichia coli NIHJ-JC2 after 24 hrs by agar dilution method; assay type: functional; method in brief: as §1
Staphylococcus aureus [7] = experiment: Antibacterial activity against Staphylococcus aureus Duc after 24 hrs by agar dilution method; assay type: functional; method in brief: as §1
Escherichia coli [8] = experiment: Antibacterial activity against Escherichia coli V 2019 after 24 hrs by agar dilution method; assay type: functional; method in brief: as §1
Enterococcus faecalis = experiment: Antibacterial activity against Enterococcus faecalis ATCC 29212 after 24 hrs by agar dilution method; assay type: functional; conditions: ATCC 29212, 24 h; method in brief: as §1
Streptococcus pneumoniae [9] = experiment: Antibacterial activity against Streptococcus pneumoniae 6176-23F after 24 hrs by agar dilution method; assay type: functional; method in brief: as §1
Staphylococcus aureus [10] = experiment: Antibacterial activity against Staphylococcus aureus Duchaussoy after 24 hrs by agar dilution method; assay type: functional; method in brief: as §1
Streptococcus pneumoniae [11] = experiment: Antibacterial activity against Streptococcus pneumoniae 6254.013 after 24 hrs by agar dilution method; assay type: functional; method in brief: as §1
Serratia marcescens = experiment: Antibacterial activity against Serratia marcescens Guilpin 759 after 24 hrs by agar dilution method; assay type: functional; method in brief: as §1
Streptococcus = experiment: Antibacterial activity against Streptococcus A Dig 7 after 24 hrs by agar dilution method; assay type: functional; method in brief: as §1
Streptococcus pneumoniae [12] = experiment: Antibacterial activity against Streptococcus pneumoniae 4314-03 after 24 hrs by agar dilution method; assay type: functional; method in brief: as §1
Klebsiella pneumoniae = experiment: Antibacterial activity against Klebsiella pneumoniae IP 7824 caroli after 24 hrs by agar dilution method; assay type: functional; method in brief: as §1
Nucleic Acid [13] = experiment: Induction of phiX174 replicative form 1 template DNA cleavage at 24 ug after 1 hr by propidium iodide staining; assay type: nucleic-acid assay; method in brief: as §2

Row | MIC (Klebsiella aerogenes) | MIC (Staphylococcus aureus [1]) | MIC (Salmonella typhimurium) | MIC (Staphylococcus aureus [2]) | MIC (Enterococcus faecium) | MIC (Pseudomonas aeruginosa) | MIC (Staphylococcus aureus [4]) | MIC (Staphylococcus aureus [5]) | MIC (Escherichia coli [6]) | MIC (Staphylococcus aureus [7]) | MIC (Escherichia coli [8]) | MIC (Enterococcus faecalis) | MIC (Streptococcus pneumoniae [9]) | MIC (Staphylococcus aureus [10]) | MIC (Streptococcus pneumoniae [11]) | MIC (Serratia marcescens) | MIC (Streptococcus) | MIC (Streptococcus pneumoniae [12]) | MIC (Klebsiella pneumoniae) | Structure (SMILES) | further results
1 | > 128 µg/mL | 8 µg/mL (≈ 26.6 µM) | > 128 µg/mL | 8 µg/mL (≈ 26.6 µM) | 32 µg/mL (≈ 107 µM) | > 128 µg/mL | 8 µg/mL (≈ 26.6 µM) | 8 µg/mL (≈ 26.6 µM) | > 128 µg/mL | 8 µg/mL (≈ 26.6 µM) | > 128 µg/mL | 32 µg/mL (≈ 107 µM) | 8 µg/mL (≈ 26.6 µM) | 8 µg/mL (≈ 26.6 µM) | 8 µg/mL (≈ 26.6 µM) | > 128 µg/mL | 8 µg/mL (≈ 26.6 µM) | 8 µg/mL (≈ 26.6 µM) | > 128 µg/mL | COc1cc(O)c(C(=O)CCCCc2ccccc2)c(O)c1 [KNERACHELIN A] | Activity (Nucleic Acid [3]): inactive
2 | > 128 µg/mL | 4 µg/mL (≈ 14.8 µM) | > 128 µg/mL | 4 µg/mL (≈ 14.8 µM) | 16 µg/mL (≈ 59.2 µM) | > 128 µg/mL | 4 µg/mL (≈ 14.8 µM) | 4 µg/mL (≈ 14.8 µM) | > 128 µg/mL | 4 µg/mL (≈ 14.8 µM) | > 128 µg/mL | 16 µg/mL (≈ 59.2 µM) | 8 µg/mL (≈ 29.6 µM) | 4 µg/mL (≈ 14.8 µM) | 8 µg/mL (≈ 29.6 µM) | > 128 µg/mL | 4 µg/mL (≈ 14.8 µM) | 8 µg/mL (≈ 29.6 µM) | > 128 µg/mL | O=C(CCCCc1ccccc1)c1c(O)cccc1O [KNERACHELIN B] | Activity (Nucleic Acid [13]): inactive
